Experimental data from ChEMBL document CHEMBL4837188, “Identification of Novel Tricyclic Benzo[1,3]oxazinyloxazolidinones as Potent Antibacterial Agents with Excellent Pharmacokinetic Profiles against Drug-Resistant Pathogens” (J Med Chem, 2021).
Values after ≈ are worked out from the molar mass of the structure shown.

Tests used:
Type in all cases: functional
[1] = tested on: Mycobacterium tuberculosis; assay: Antitubercular activity against INH, SM, RFP, EMB, RBT, PAS, OLFX-resistant Mycobacterium tuberculosis 13946 assessed as bacterial growth inhibition incubated for 7 days by MABA; conditions: Mycobacterium tuberculosis, 13946, 168 h; time 7 day
Method in brief: (§1)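 Microplate alamar blue assay. H37Rv or clinical isolates were grown to late log phase in 7H9 broth with glycerol, Tween 80 and ADC, then 2 × 10⁵ CFU added to two-fold dilutions. Final range 32–0.5 μg/mL, lowered to 2–0.016 μg/mL for active compounds. 37 °C, 7 days, then alamar blue 16 h. Fluorescence 530/590 nm. MIC is the lowest concentration giving ≥90% reduction; INH and RFP were controls.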

[2] = tested on: Mycobacterium tuberculosis; assay: Antitubercular activity against INH, SM, RFP, EMB, PAS, Prothionamide 1321, Capreomycin-resistant Mycobacterium tuberculosis 14862 assessed as bacterial growth inhibition incubated for 7 days by MABA; conditions: Mycobacterium tuberculosis, 14862, 168 h; time 7 day; method in brief: as §1
[3] = tested on: Mycobacterium tuberculosis; assay: Antitubercular activity against linezolid resistant Mycobacterium tuberculosis assessed as inhibition of bacterial growth incubated for 7 days by MABA; conditions: 168 h, time 7 day

Work on `NNC(=O)c1ccncc1` [ISONIAZID] yielded an MIC [1] of 2.38 µg/mL (≈ 17.4 µM) and an MIC [2] of over 10 µg/mL.

Compound `CC(=O)NC[C@@H]1OC(=O)N2Cc3cc(-c4ccc(-c5nnn(C)n5)nc4)c(F)cc3O[C@@H]12` has an MIC [1] of 0.39 µg/mL (≈ 0.888 µM), an MIC [2] of 0.85 µg/mL (≈ 1.93 µM) and an MIC [3] of 2.32 µg/mL (≈ 5.28 µM).

In the case of `CC(=O)NC[C@@H]1OC(=O)N2Cc3cc(-c4ccc(C#N)nc4)c(F)cc3O[C@@H]12`, the MIC [1] was 0.48 µg/mL (≈ 1.26 µM), the MIC [2] was 0.82 µg/mL (≈ 2.14 µM) and the MIC [3] was 3.63 µg/mL (≈ 9.49 µM).

`CO[C@H]1/C=C/O[C@@]2(C)Oc3c(C)c(O)c4c(O)c(c(/C=N/N5CCN(C)CC5)c(O)c4c3C2=O)NC(=O)/C(C)=C\C=C\[C@H](C)[C@H](O)[C@@H](C)[C@@H](O)[C@@H](C)[C@H](OC(C)=O)[C@@H]1C` [RIFAMPIN] showed an MIC [1] of over 10 µg/mL and an MIC [2] of over 10 µg/mL.

`CC(=O)NC[C@H]1CN(c2ccc(N3CCOCC3)c(F)c2)C(=O)O1` [LINEZOLID] gave an MIC [3] of 14.5 µg/mL (≈ 43.1 µM).
